# The source made the active and inactive calls. No cut-off for these calls is given here.
# Assays:
# [1] = Selectivity ratio of Compound as ratio of ED15 relative to iliac vascular resistance(IVR) ED30; type: functional
# How it was run: (§1)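 Secondary renal screen in anesthetized dogs: cumulative dose-response by infusing drug at progressively increasing rates, 5 min per dose level. RVR ED15 is the average minimum cumulative dose lowering RVR by 15%; maximum effect is the average maximum % fall in RVR. Selectivity ratios are separations between RVR ED15 and doses giving 30% change in iliac vascular resistance, 20% in MABP, 20% in HR.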
# [2] = species: Rattus norvegicus; test: Adenylase cyclase activity in rat striatal membranes at the concentration of 10e-5; type: functional; conditions: Striatum, Membrane
# [3] = species: Canis familiaris; test: Compound was evaluated for average maximum percent decrease in renal vascular resistance in dogs; type: functional, Canis lupus familiaris; how it was run: as §1
# [4] = Selectivity ratio of compound as ED15 relative to heart rate(HR) ED20; type: functional; how it was run: as §1
# [5] = test system: Rattus norvegicus; test: Central dopaminergic activity against contralateral rotation(1000) in lesioned rats at the dose of 10 mg/kg (p.o.) in 2 h; type: functional; conditions: route oral
# How it was run: (§2)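 Oral dosing in rats with substantia nigra lesions, scoring contralateral rotations. RD1000 is the minimum dose producing 1000 turns in 2 h.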
# [6] = species: Canis familiaris; test: Renal blood flow was measured in dogs; Highly significant activity; type: functional, organism-based; conditions: Canis lupus familiaris; Kidney
# [7] = test system: Rattus norvegicus; test: Central dopaminergic activity for minimum concentration which produced 500 rotations(ip) in 2 h; type: functional
# How it was run: (§3)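 Rats with substantia nigra lesions scored for contralateral rotation after intraperitoneal dosing (routine), oral dosing for selected compounds, or intracaudal administration for intrinsic activity. RD500 and RD1000 are the minimum doses giving 500 and 1000 turns, respectively, in 2 h.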
# [8] = test system: Canis familiaris; test: Compound was evaluated for determining renal vascular resistance(iv) in dogs; type: functional, Canis lupus familiaris; how it was run: as §1
# [9] = species: Canis familiaris; test: Renal vascular resistance was calculated as the ratio of the mean arterial blood pressure / mean renal blood flow; I=Inactive; type: functional, organism-based; conditions: Canis lupus familiaris
# [10] = species: Rattus norvegicus; test: Adenylase cyclase activity in rat striatal membranes at the concentration of 10e-6; type: functional; conditions: Striatum, Membrane
# [11] = Selectivity ratio of compound as ratio of ED15 relative to mean arterial blood pressure(MABP) ED20; type: functional; how it was run: as §1
# [12] = test system: Rattus norvegicus; test: Central dopaminergic activity against contralateral rotation(1000) in lesioned rats(po) in 2 h; type: functional; how it was run: as §2
# [13] = species: Canis familiaris; test: Renal vascular resistance was calculated as the ratio of the mean arterial blood pressure / mean renal blood flow; Highly significant activity; type: functional, organism-based; conditions: Canis lupus familiaris
# [14] = species: Rattus norvegicus; test: Central dopaminergic activity against contralateral rotation(500) in lesioned rats(ic) in 2 h; type: functional; how it was run: as §3
# [15] = test system: Rattus norvegicus; test: Central dopaminergic activity for minimum concentration which produced 500 rotations at the dose of 2 mg/kg (i.p.) in 2 h; I=Inactive; type: functional, organism-based; design: dose 2 mg/kg; how it was run: as §3
# [16] = species: Canis familiaris; test: Renal blood flow was measured in dogs; Significant activity; type: functional, organism-based; conditions: Canis lupus familiaris; Kidney
# [17] = test system: Rattus norvegicus; test: Central dopaminergic activity against contralateral rotation(1000) in lesioned rats at the dose of 6.0 mg/kg (p.o.) in 2 h; type: functional; conditions: route oral; how it was run: as §2
# [18] = test system: Rattus norvegicus; test: Central dopaminergic activity for minimum concentration which produced 500 rotations at the dose of 2.0 mg/kg (i.p.) in 2 h; type: functional; conditions: route intraperitoneal; how it was run: as §3
# [19] = species: Canis familiaris; test: Renal blood flow was measured in dogs; I=Inactive; type: functional, organism-based; conditions: Canis lupus familiaris; Kidney
# [20] = test system: Rattus norvegicus; test: Central dopaminergic activity against contralateral rotation(1000) in lesioned rats at the dose of 5.8(po) in 2 h; I=Inactive; type: functional, organism-based; how it was run: as §2
# [21] = test system: Rattus norvegicus; test: Central dopaminergic activity for minimum concentration which produced 500 rotations at the dose of 10 mg/kg (i.p.) in 2 h; I=Inactive; type: functional, organism-based; design: dose 10 mg/kg; how it was run: as §3
# [22] = species: Rattus norvegicus; test: Central dopaminergic activity against contralateral rotation(500) in lesioned rats; type: functional; how it was run: as §3
# [23] = species: Rattus norvegicus; test: Central dopaminergic activity against contralateral rotation(500) in lesioned rats(ic); type: functional; how it was run: as §3
# [24] = species: Rattus norvegicus; test: Adenylase cyclase activity in rat striatal membranes; type: functional, organism-based, Membrane; conditions: Striatum
# [25] = test system: Rattus norvegicus; test: Central dopaminergic activity against contralateral rotation(1000) in lesioned rats(po) in 2 hr at 10 mg/kg; I=Inactive; type: functional, organism-based; design: dose 10 mg/kg; how it was run: as §2
# [26] = species: Canis familiaris; test: Renal vascular resistance was calculated as the ratio of the mean arterial blood pressure / mean renal blood flow; Significant activity; type: functional, organism-based; conditions: Canis lupus familiaris
# [27] = test system: Rattus norvegicus; test: Central dopaminergic activity for minimum concentration which produced 500 rotations(ip); type: functional; how it was run: as §3
# [28] = test system: Rattus norvegicus; test: Central dopaminergic activity for minimum concentration which produced 500 rotations at the dose of 2.0 mg/kg (i.p.) in 2 h; I=Inactive; type: functional, organism-based; design: dose 2 mg/kg; how it was run: as §3
# [29] = test system: Rattus norvegicus; test: Central dopaminergic activity against contralateral rotation(1000) in lesioned rats at the dose of 6 mg/kg (p.o.) in 2 h; I=Inactive
# [30] = species: Rattus norvegicus; test: Adenylase cyclase activity in rat striatal membranes at the concentration of 10e-7; type: functional; conditions: Striatum, Membrane
smiles,measurement,setting,value
Br.C=CCN1CCc2c(cc(O)c(O)c2Cl)C(c2cccc(Cl)c2)C1 (configuration not stated),Ratio,[1],> 6070
same,DA response,[2],83%
same,Decrease RVR,[3],38%
same,Ratio,[4],>6072
same,RD1000,[5],1160 turns/2 h
same,RBF,[6],Highly significant activity
same,RD500,[7],0.11 mg/kg
same,RVR ED15,[8],0.022 mg/kg
same,RVR,[9],inactive
same,DA response,[10],92%
same,Ratio,[11],>6072
Br.Oc1cc2c(c(Cl)c1O)CCNCC2c1ccccc1 (configuration not stated),RD1000,[12],4.04 mg/kg
same,Decrease RVR,[3],39%
same,RVR,[13],Active
same,RD500,[14],0.22 ug rat-1
same,RBF,[6],Active
same,RD500,[7],0.03 mg/kg
same,RVR ED15,[8],0.0035 mg/kg
CCCN1CCc2c(cc(O)c(O)c2Cl)C(c2ccccc2)C1 (configuration not stated),RD500,[15],inactive
same,RBF,[16],Significant activity
same,RVR,[9],inactive
Br.CN1CCc2c(cc(O)c(O)c2Cl)C(c2cccc(C(F)(F)F)c2)C1 (configuration not stated),RD1000,[17],296 turns/2 h
same,RD500,[18],594 turns/2 h
same,RVR,[9],inactive
same,RBF,[19],inactive
Br.Oc1cc2c(c(Cl)c1O)CCNCC2c1cccc(C(F)(F)F)c1 (configuration not stated),Ratio,[1],10
same,DA response,[2],64%
same,Decrease RVR,[3],44%
same,Ratio,[4],75
same,RVR,[13],Significant activity
same,RD1000,[20],inactive
same,RBF,[6],Highly significant activity
same,RD500,[7],0.71 mg/kg
same,RVR ED15,[8],0.008 mg/kg
same,DA response,[10],59%
same,Ratio,[11],>6072
CS(=O)(=O)O.Oc1ccc(C2CNCCc3c2cc(O)c(O)c3Cl)cc1 (configuration not stated) [FENOLDOPAM MESYLATE],Ratio,[1],> 6070
same,Decrease RVR,[3],59%
same,Ratio,[4],>6072
same,RVR,[13],Significant activity
same,RD500,[21],inactive
same,RD500,[22],0.5 ug rat-1
same,RBF,[6],Highly significant activity
same,RVR ED15,[8],0.0003 mg/kg
same,Ratio,[11],>6072
CN1CCc2c(cc(O)c(O)c2Cl)C(c2ccccc2)C1.Cl (configuration not stated),RD500,[23],0.32 ug rat-1
same,RVR,[13],Significant activity
same,RBF,[16],Significant activity
same,RD500,[7],0.03 mg/kg
same,EC50,[24],600 nM
C=CCN1CCc2c(cc(OC(C)=O)c(OC(C)=O)c2Cl)C(c2ccccc2)C1.Cl (configuration not stated),RD500,[7],0.03 mg/kg
same,RD1000,[25],inactive
Br.Oc1cccc(C2CNCCc3c2cc(O)c(O)c3Cl)c1 (configuration not stated),Ratio,[1],34
same,Decrease RVR,[3],49%
same,Ratio,[4],1029
same,RD500,[21],inactive
same,RBF,[16],Significant activity
same,RVR ED15,[8],0.00035 mg/kg
same,RVR,[26],Significant activity
same,EC50,[24],45 nM
same,Ratio,[11],>6072
Cl.Oc1cc2c(c(Cl)c1O)CCN(Cc1ccc(C(F)(F)F)cc1)CC2c1ccccc1 (configuration not stated),RD500,[27],455 turns/2 h
same,RBF,[16],Significant activity
same,RVR,[9],inactive
Cc1cccc(C2CN(Cc3ccco3)CCc3c2cc(O)c(O)c3Cl)c1 (configuration not stated),RVR,[9],inactive
same,RBF,[19],inactive
same,RD500,[28],inactive
Oc1cc2c(c(Cl)c1O)CCN(Cc1ccco1)CC2c1cccc(Cl)c1 (configuration not stated),RD1000,[29],inactive
same,RBF,[16],Significant activity
same,RVR,[9],inactive
Br.C=CCN1CCc2c(cc(O)c(O)c2Cl)C(c2cccc(C)c2)C1 (configuration not stated),RD1000,[12],3 mg/kg
same,DA response,[2],96%
same,RVR,[13],Significant activity
same,RBF,[6],Highly significant activity
same,RD500,[7],0.04 mg/kg
same,DA response,[30],86%
Br.Oc1cc2c(c(Cl)c1O)CCNCC2c1cccc(Cl)c1 (configuration not stated),DA response,[2],90%
same,RD1000,[5],602 turns/2 h
same,RBF,[6],Highly significant activity
same,RD500,[7],0.3 mg/kg
same,RVR,[9],inactive
same,DA response,[10],82%

# Source: ChEMBL document CHEMBL1122032, “Dopaminergic activity of substituted 6-chloro-1-phenyl-2,3,4,5-tetrahydro-1H-3-benzazepines” (J Med Chem, 1982)
